Measured values collected from several papers.
Medium: plasma

Structure (SMILES)	species	route	dose	notes	endpoint	result
CC[C@H](C)CCCCC(=O)N[C@@H](CCN)C(=O)N[C@H](C(=O)N[C@@H](CCN)C(=O)N[C@H]1CCNC(=O)[C@H]([C@@H](C)O)NC(=O)[C@H](CCN)NC(=O)[C@H](CCN)NC(=O)[C@H](CC(C)C)NC(=O)[C@@H](CC(C)C)NC(=O)[C@H](CCN)NC1=O)[C@@H](C)O	male Sprague-Dawley rat	subcutaneous	10 mg/kg		Tmax	2.67 h
CC[C@H](C)[C@@H]1NC(=O)[C@@H]2CCCN2C(=O)[C@H](CC(C)C)NC(=O)[C@H](CC(C)C)NC(=O)CNC(=O)[C@@H](NC(=O)[C@@H](NC(=O)[C@H](CC(=O)O)NC(=O)CNC(=O)[C@@H](NC(=O)[C@H](C)NC(=O)CNC(=O)[C@H](CCCCN)NC(=O)[C@H](CC(C)C)NC(=O)[C@H](CC(C)C)NC(=O)[C@H](CCCCN)NC(=O)CNC(=O)[C@@H](NC(=O)[C@@H](N)CC(C)C)C(C)C)C(C)C)C(C)C)CSSC[C@@H](C(=O)O)NC1=O	female C57BL/6 mouse	intravenous	10 mg/kg	single dose	C0	3190 ng/mL
CC(C)=CCC[C@](C)(O[C@@H]1O[C@H](CO)[C@@H](O)[C@H](O)[C@H]1O)[C@H]1CC[C@]2(C)[C@@H]1[C@H](O)C[C@@H]1[C@@]3(C)CC[C@H](O)C(C)(C)[C@@H]3CC[C@]12C	mouse	intravenous	2 mg/kg		clearance	0.46 L/h
N=C(N)NCCC[C@H](NC(=O)[C@H](Cc1ccccc1)NC(=O)[C@H](CCC(N)=O)NC(=O)OCc1ccccc1)C(=O)c1nccs1	female C57BL/6 mouse	intravenous	5 mg/kg		clearance	70.2 mL/min/kg
CC(C)[C@]12O[C@H]1[C@@H]1O[C@]13[C@]1(O[C@H]1C[C@H]1C4=C(CC[C@@]13C)C(=O)OC4)[C@@H]2O	SCID mouse	intravenous	0.6 mg/kg		clearance	20.5 mL/min/kg
C[C@@H](O)[C@@H]1NC(=O)CNC(=O)[C@H](Cc2c[nH]cn2)NC(=O)[C@H](Cc2c[nH]c3ccccc23)NC(=O)[C@H](CC(N)=O)NC(=O)CNC(=O)C[C@@H](C(=O)N[C@@H](Cc2c[nH]c3ccccc23)C(=O)N[C@@H](Cc2ccccc2)C(=O)N[C@@H](Cc2ccccc2)C(=O)N[C@@H](CC(N)=O)C(=O)N[C@@H](Cc2ccc(O)cc2)C(=O)N[C@@H](Cc2ccc(O)cc2)C(=O)N[C@@H](Cc2c[nH]c3ccccc23)C(=O)O)NC(=O)[C@@H]2CCCN2C(=O)[C@H](CO)NC1=O	mouse	intravenous	3 mg/kg		clearance	1.34 mL/min/kg
CC[C@H](C)[C@H](NC(=O)[C@H](Cc1ccccc1)NC(=O)[C@H](CCC(=O)O)NC(=O)[C@H](CCCCN)NC(=O)[C@H](C)NC(=O)[C@H](C)NC(=O)[C@H](CCC(N)=O)NC(=O)CNC(=O)[C@H](CCC(=O)O)NC(=O)[C@H](CC(C)C)NC(=O)[C@H](Cc1ccc(O)cc1)NC(=O)[C@H](CO)NC(=O)[C@H](CO)NC(=O)[C@@H](NC(=O)[C@H](CC(=O)O)NC(=O)[C@H](CO)NC(=O)[C@@H](NC(=O)[C@H](Cc1ccccc1)NC(=O)[C@@H](NC(=O)CNC(=O)[C@H](CCC(=O)O)NC(=O)[C@H](C)NC(=O)N(N)Cc1c[nH]cn1)[C@@H](C)O)[C@@H](C)O)C(C)C)C(=O)N[C@@H](C)C(=O)N[C@@H](Cc1c[nH]c2ccccc12)C(=O)N[C@@H](CC(C)C)C(=O)N[C@H](C(=O)N[C@@H](CCCNC(=N)N)C(=O)NCC(=O)N[C@@H](CCCNC(=N)N)C(=O)NCC(=O)O)C(C)C	male CD-1 mouse	intravenous	1 mg/kg	single dose	C0	37700 ng/mL
CC(=O)c1c(C)c2cnc(Nc3ccc(C4CCN(CCS(C)(=O)=O)CC4)cn3)nc2n(C2CCCC2)c1=O	male beagle dog	oral	6 mg/kg	multiple doses	Cmax	98.5 ng/mL
